Screens deposited in PubChem BioAssay by several laboratories.
A selection: hits, their analogues and other compounds. The true share with any hit is near 4.6%.
ALR H2O2 inh = human ALR oxidase inhibition via reduced H2O2; purified ALR, DTT oxidation, H2O2 HRP-luminol luminescence; inhibition, % (test concentration not listed); 290,000 compounds, 3.8% hits;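 active means mean replicate inhibition above about 79%, with every replicate also reaching it, limit read from the data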
Target sequence (P55789 whole entry, looked up): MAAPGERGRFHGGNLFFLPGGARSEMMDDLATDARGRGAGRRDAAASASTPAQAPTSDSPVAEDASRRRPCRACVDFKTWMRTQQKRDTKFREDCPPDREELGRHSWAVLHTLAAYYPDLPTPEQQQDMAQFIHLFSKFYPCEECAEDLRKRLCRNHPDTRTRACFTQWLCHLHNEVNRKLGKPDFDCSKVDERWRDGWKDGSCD
NALP1 yeast inh = inhibitors of NALP1 inflammasome in yeast | S. cerevisiae NALP1/ASC/caspase-1 growth, X-gal OD620, 72 h | inhibition, % at 10 µM | 280,000 compounds, 0.61% hits; in the data active means inhibition mostly above about 24%, no sharp cut-off; inactive means mostly below about 32%
PolyA inhibitor = yeast polyadenylation inhibition; S. cerevisiae SKY197-pL101 polyadenylation reporter, beta-gal luminescence; efflux-impaired pdr1/pdr3 knockout yeast; score 100 = 6 SD above DMSO; 300,000 compounds, 0.02% hits; activity score, % at 12 µM;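 active means lowest replicate activity score at least 50, where 100 means six control SD above control mean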;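 further: yeast exposed to compound for 9 h at 30 °C; higher score means more reporter readthrough which indicates perturbed polyadenylation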
DSG3 Ab inh = human desmoglein-3 autoantibody binding inhibition | DSG3-coupled beads, scFv-anti-DSG3-GFP binding, flow cytometry; stronger effect = lower value | binding (percent of control), % at 10 µM | 310,000 compounds, 0.48% hits | P32926;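 active means binding more than 3 SD below its plate's average and above zero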;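 further: hits lower antibody fragment binding to DSG3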
Arr AP2 block = blocks beta-arrestin peptide binding to AP2 adaptin | inhibition, % at 10 µM | 340,000 compounds, 0.31% hits | AID 504490 | FITC-arrestin peptide / GST-AP2 beads, flow cytometry; AP2 beta2 appendage carries R879A mutation;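 active means inhibition above a set limit, near 3 SD of compounds lacking own fluorescence, cut at about 54% in these data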;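 further: plate controls were DMSO wells for no effect and 5 µM unlabelled arrestin peptide for full effect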
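system = GST-tagged AP2 beta2-adaptin appendage (R879A) on 4 µm glutathione beads | reagent = FITC-labelled arrestin peptide probe, 50 nM final | schedule = compound with beads 12 min RT, then probe 1 h RT | signal = HyperCyt-sampled flow cytometry, FL1 channel, ex 488/em 535 nm | read-out = percent response from loss of bead-bound FITC fluorescence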
NLRP3 yeast inh = inhibitors of NALP3 inflammasome in yeast. Yeast reconstituted NLRP3/ASC/caspase-1, beta-gal luminescence, 24 h. inhibition, % at 10 µM. 330,000 compounds, 0.39% hits;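 active means inhibition of 50% or more; inactive means inhibition below 50%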;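 further: plate controls were induced DMSO wells for no effect and uninduced yeast grown without galactose for full effect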
Arr-AP2 CP1 = blocks beta-arrestin peptide binding to human AP2. AID 504908. shares compounds with Arr AP2 block. inhibition, % at 10 µM. GST-AP2 beads, FITC arrestin peptide binding, flow cytometry; GST-fused beta2-adaptin appendage, R879A mutant. 1,300 compounds, 2% hits;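 active means inhibition above a set limit, roughly 3 SD of non-fluorescent compound noise, cut at about 38% in these data; inactive means inhibition at or below that limit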;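 further: loss of bead fluorescence from 50 nM FITC arrestin peptide bound to appendage; 0% = negative control wells and 100% = excess unlabelled arrestin peptide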
GST-FITC bead = GST-GSH bead binding interference, counter-screen; shares compounds with Arr AP2 block; GST-fluorescein binding to GSH beads, fluorescence; inhibition, % at 10 µM; 1,300 compounds, 2% hits; AID 588338;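 active means inhibition above 50%, about 3 SD of the inhibition seen with non-fluorescent compounds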;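 further: fluorescein maleimide labelled GST captured on 4 micron glutathione beads; higher means more loss of bead fluorescence from quenching or blocked binding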
Active calls of the source: *; ? = inconclusive; · = no result shown.

SMILES	ALR H2O2 inh	NALP1 yeast inh	PolyA inhibitor	DSG3 Ab inh	Arr AP2 block	NLRP3 yeast inh	Arr-AP2 CP1	GST-FITC bead
Cc1ccc(-n2c(-c3nn(C)cc3Cl)n[nH]c2=S)cc1	58	19	4	·	1	29	·	·
Cc1cccc(NC(=O)CN2CCN(C(=O)c3ccc(-c4nc5ccccc5s4)o3)CC2)c1C	·	·	·	101	59*	18	-3	11
CCN1/C(=C/C=C/C=C/C=C/c2sc3ccccc3[n+]2CC)Sc2ccccc21	12	39*	-3	89	55*	25	26	8
CN(Cc1c(C(=O)N/N=C/c2c(F)cccc2Cl)nnn1-c1nonc1N)C1CCCCC1	·	·	·	107	·	·	·	·
Cc1cc(-c2nn(-c3ccccc3F)cc2CNCCc2cnc[nH]2)c(C)s1	-7	-12	4	105	-5	-5	·	·
COc1ccc(CC(=O)NNC(=O)c2cc(C)oc2C)cc1OC	·	·	22	95	65*	3	7	-5
CCCNC(=O)c1cc(S(=O)(=O)N2CCc3ccccc32)cn1C	-15	18	7	107	9	9	·	·
COc1cc2c(cc1NC(=O)CSc1ccccc1)oc1ccccc12	-5	20	22	97	0	11	-8	-4
C[C@H](CO)N1C[C@H](C)[C@@H](CN(C)S(=O)(=O)c2ccccc2)Oc2ccc(NC(=O)Nc3ccccc3)cc2C1=O	·	·	·	102	54*	3	10	-8
CC(C)(C)NC(=O)C1Cc2ccccc2CN1C(=O)Nc1ccccc1Cl (stereo unspecified)	0	1	-5	105	83*	13	3	0
CCC(=O)c1ccc(OCC(=O)Nc2ccc3c(c2)OCCO3)cc1	-15	·	·	-3.4*	8	0	-4	-4
CCOc1ncccc1C(=O)OCC(=O)c1c(N)n(C)c(=O)n(C)c1=O	5	0	0	·	5	15	-8	0
COc1cccc(CCNC(=O)c2ccc(C#N)cc2)c1	6	8	8	96	-2	7	·	·
Cc1ccc(C(=O)Nc2cc3c(cc2N2CCCCC2)n(C)c(=O)n3C)cc1	-7	-2	13	105	-1	9	4	3
CC(=O)Nc1nnc(S(=O)(=O)N2CCN(c3ccc(Cl)cc3[N+](=O)[O-])CC2)s1	4	-9	17	95	56*	3	20	-17
CCOc1ccc(-n2c(SCC(N)=O)nc3sc4c(c3c2=O)CCN(C)C4)cc1	·	10	4	·	0	2	·	·
CC(=O)NC(CC(=O)NNC(=O)c1cc2ccccc2cc1O)c1ccccc1 (stereo unspecified)	4	-5	-13	110	-16	-4	·	·
O=C(OCc1nnc(-c2ccccc2)o1)c1ccc([N+](=O)[O-])s1	-27	·	·	103	70*	20	15	-4
CCN(CC)c1ccc(N2C(=NC(=O)C3CC3)SC3CS(=O)(=O)CC32)cc1 (stereo unspecified)	59	25	-8	92	-3	2	·	·
Cc1cccc2cc(CN(Cc3ccco3)C(=O)NC3CCCCC3)c(=O)[nH]c12	15	29	2	102	27	10	6	-2
CCOc1ccc(NC(=O)CN(C)C2=NS(=O)(=O)c3ccccc32)cc1	·	·	·	103	·	·	·	·
COc1ccc(OC)c(NC(=O)CS(=O)(=O)Cc2ccccc2)c1	·	39	-7	104	-5	9	·	·
Cc1cccc(CN2CCN(C(C)C(=O)NC(C)c3ccccc3)CC2)c1 (stereo unspecified)	·	28	0	86	56*	12	-10	-8
OCC1OC(c2ccccc2)OC2COC(c3ccccc3)OC12 (stereo unspecified)	·	·	·	88	-3	·	·	·
Cc1ccc(-n2c(N)c(C(=O)N3CCN(C)CC3)sc2=S)cc1	3	-28	24	101	11	-5	·	·
SMILES	ALR H2O2 inh	NALP1 yeast inh	PolyA inhibitor	DSG3 Ab inh	Arr AP2 block	NLRP3 yeast inh	Arr-AP2 CP1	GST-FITC bead
CCOC(=O)C1=C(COC(=O)Cc2ccc(OC)c(OC)c2)NC(=O)NC1C (stereo unspecified)	2	·	·	·	38	17	-7	3
NC(=O)c1ccccc1N/C=C/C(=O)c1ccco1	6	-17	18	96	-4	-10	·	·
O=C(Nc1cccc(Cl)c1)Nc1cnccn1	1	2	-3	105	-4	22	-2	2
COc1ccc2c3c(cccc13)N(C)N=C2C	75	4	-35	102	62*	19	33	11
O=C(Nc1ccnn1C1CCN(C2CCOCC2)CC1)c1cccc(F)c1	-4	-11	3	?	-2	16	·	·
O=C(c1ccnc(Cl)c1)N1CCCC(N2CCN(c3ccccc3F)CC2)C1 (stereo unspecified)	1	23	19	104	63*	1	2	-3
CC(C)=C1SC(N2CCN(c3ccc(Cl)cc3)CC2)=NC1=O	4	2	-9	99	-6	18	·	·
Cc1cccc2c1-c1sc(C(=O)N3CCCCC3)cc1CO2	-6	6	-7	110	-2	28	·	·
CC1C(c2ccccc2)=Nn2c(=O)n(-c3ccccc3)c(=O)n21 (stereo unspecified)	·	·	·	98	·	·	·	·
COc1cc2c(cc1NC(=O)Nc1cccc(C)c1)oc1ccccc12	-4	-2	-14	93	3	8	14	7
Cc1cccc(N(CC(=O)NCc2ccco2)S(=O)(=O)c2ccccc2)c1	·	·	·	104	·	·	·	·
C/C(=N/NS(=O)(=O)c1ccc(Br)cc1)c1cccc(NC(=O)C2CC2)c1	·	·	·	104	·	·	·	·
CCOc1ccc(NC(=O)Nc2ccon2)cc1	-2	28	6	107	-1	21	·	·
COc1ccc(OC)c2c1C(=O)C(Cl)=C(Cl)C2=O	1	39*	-56	115	87*	36	72*	28
Cc1ccc(C(=O)OCC(=O)N(Cc2ccccc2)C(C)C)cc1C	-4	·	·	·	-1	23	·	·
Cn1nc(C(=O)NCC(=O)Nc2ccc(F)c(F)c2)ccc1=O	·	·	·	103	·	·	·	·
COc1ccc(C(=O)N(C)Cc2ccc(C)o2)cc1OC1CCN(C(C)=O)CC1	1	16	10	109	61*	-2	0	-5
Cc1cccc(NC(=O)CSCC(=O)N=c2sccn2C)c1	44	·	-18	98	4	10	·	·
